Source: ChEMBL document CHEMBL1926569, “Novel (E)-1-(4-methyl-2-(alkylamino)thiazol-5-yl)-3-arylprop-2-en-1-ones as potent antimicrobial agents” (2011)
≈ marks a conversion by molar mass, not a printed value.

Columns and labels:
Trichoderma viride [1] = experiment: Antifungal activity against Trichoderma viride IAM 5061 incubated for 72 hrs followed by serial sub-cultivation for 72 hrs by serial dilution technique; type: functional; conditions: IAM 5061, 72 h
Method in brief: (§1)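 MFC: material from 72 h malt broth microdilution wells was serially sub-cultured into fresh broth plates and incubated a further 72 h at 28 °C. Fungicidal concentration is taken from growth after sub-culture. Duplicate, repeated three times.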

Aspergillus fumigatus = experiment: Antifungal activity against Aspergillus fumigatus isolated from human incubated for 72 hrs followed by serial sub-cultivation for 72 hrs by serial dilution technique; type: functional; method in brief: as §1
Talaromyces funiculosus [2] = experiment: Antifungal activity against Penicillium funiculosum ATCC 36839 incubated for 72 hrs followed by serial sub-cultivation for 72 hrs by serial dilution technique; type: functional; conditions: ATCC 36839, 72 h; method in brief: as §1
Trichoderma viride [3] = experiment: Antifungal activity against Trichoderma viride IAM 5061 after 72 hrs by serial dilution technique; type: functional; conditions: IAM 5061, 72 h
Method in brief: (§2)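 Modified microdilution in 96-well plates. Fungi were kept on malt agar at 4 °C. Spores were washed off in sterile 0.85% saline with 0.1% Tween 80. Compounds were dissolved at 1 mg/ml in 5% DMSO with 0.1% Tween 80 and added to malt broth with inoculum. Plates were shaken at 160 rpm for 72 h at 28 °C. Duplicate, repeated three times.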

Penicillium ochrochloron [4] = experiment: Antifungal activity against Penicillium ochrochloron ATCC 9112 incubated for 72 hrs followed by serial sub-cultivation for 72 hrs by serial dilution technique; type: functional; conditions: ATCC 9112, 72 h; method in brief: as §1
Talaromyces funiculosus [5] = experiment: Antifungal activity against Penicillium funiculosum ATCC 36839 after 72 hrs by serial dilution technique; type: functional; conditions: ATCC 36839, 72 h; method in brief: as §2
Penicillium ochrochloron [6] = experiment: Antifungal activity against Penicillium ochrochloron ATCC 9112 after 72 hrs by serial dilution technique; type: functional; conditions: ATCC 9112, 72 h; method in brief: as §2
Aspergillus ochraceus [7] = experiment: Antifungal activity against Aspergillus ochraceus ATCC 12066 after 72 hrs by serial dilution technique; type: functional; conditions: ATCC 12066, 72 h; method in brief: as §2
Aspergillus niger [8] = experiment: Antifungal activity against Aspergillus niger ATCC 6275 incubated for 72 hrs followed by serial sub-cultivation for 72 hrs by serial dilution technique; type: functional; conditions: ATCC 6275, 72 h; method in brief: as §1
Candida albicans [9] = experiment: Antifungal activity against Candida albicans isolated from human after 72 hrs by serial dilution technique; type: functional; method in brief: as §2
Aspergillus flavus [10] = experiment: Antifungal activity against Aspergillus flavus ATCC 9643 after 72 hrs by serial dilution technique; type: functional; conditions: ATCC 9643, 72 h; method in brief: as §2
Aspergillus ochraceus [11] = experiment: Antifungal activity against Aspergillus ochraceus after 72 hrs by serial dilution technique
Candida albicans [12] = experiment: Antifungal activity against Candida albicans isolated from human incubated for 72 hrs followed by serial sub-cultivation for 72 hrs by serial dilution technique; type: functional; method in brief: as §1
Aspergillus niger [13] = experiment: Antifungal activity against Aspergillus niger ATCC 6275 after 72 hrs by serial dilution technique; type: functional; conditions: ATCC 6275, 72 h; method in brief: as §2
Aspergillus ochraceus [14] = experiment: Antifungal activity against Aspergillus ochraceus ATCC 12066 incubated for 72 hrs followed by serial sub-cultivation for 72 hrs by serial dilution technique; type: functional; conditions: ATCC 12066, 72 h; method in brief: as §1
Aspergillus flavus [15] = experiment: Antifungal activity against Aspergillus flavus ATCC 9643 incubated for 72 hrs followed by serial sub-cultivation for 72 hrs by serial dilution technique; type: functional; conditions: ATCC 9643, 72 h; method in brief: as §1
Listeria monocytogenes [16] = experiment: Antibacterial activity against Listeria monocytogenes NCTC 7973 incubated for 24 hrs followed by serial sub-cultivation for 24 hrs by microdilution; type: functional; conditions: NCTC 7973, 24 h
Method in brief: (§3)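 MBC: after the 24 h LB broth microdilution (1.0 × 10⁴ CFU per well, 160 rpm), wells were serially sub-cultured into fresh broth plates and incubated a further 24 h. MBC is the lowest concentration with no visible growth, taken as 99.5% killing of the original inoculum. Duplicate, repeated three times.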

Listeria monocytogenes [17] = experiment: Antibacterial activity against Listeria monocytogenes NCTC 7973 after 24 hrs by microdilution method; type: functional; conditions: NCTC 7973, 24 h
Method in brief: (§4)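 Broth microdilution in 96-well plates. Bacterial suspensions were adjusted in sterile saline to 1.0 × 10⁵ CFU/ml, prepared daily and kept at 4 °C. Compound was added to LB broth with 1.0 × 10⁴ CFU per well and shaken at 160 rpm for 24 h at […] (so in the source). MIC is the lowest concentration with no visible growth under a binocular microscope. OD655 was also read. Duplicate, repeated three times.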

Escherichia coli [18] = experiment: Antibacterial activity against Escherichia coli ATCC 35210 after 24 hrs by microdilution method; type: functional; conditions: ATCC 35210, 24 h; method in brief: as §4
Pseudomonas aeruginosa [19] = experiment: Antibacterial activity against Pseudomonas aeruginosa ATCC 27853 after 24 hrs by microdilution method; type: functional; conditions: ATCC 27853, 24 h; method in brief: as §4
Bacillus cereus [20] = experiment: Antibacterial activity against clinical isolate of Bacillus cereus incubated for 24 hrs followed by serial sub-cultivation for 24 hrs by microdilution; type: functional; method in brief: as §3
Salmonella typhimurium [21] = experiment: Antibacterial activity against Salmonella Typhimurium ATCC 13311 incubated for 24 hrs followed by serial sub-cultivation for 24 hrs by microdilution; type: functional, Salmonella enterica subsp. enterica serovar Typhimurium; conditions: Salmonella enterica, ATCC 13311, 24 h; method in brief: as §3
Enterococcus faecalis [22] = experiment: Antibacterial activity against Enterococcus faecalis isolated from human after 24 hrs by microdilution method; type: functional; method in brief: as §4
Pseudomonas aeruginosa [23] = experiment: Antibacterial activity against Pseudomonas aeruginosa ATCC 27853 incubated for 24 hrs followed by serial sub-cultivation for 24 hrs by microdilution; type: functional; conditions: ATCC 27853, 24 h; method in brief: as §3
Bacillus cereus [24] = experiment: Antibacterial activity against clinical isolate of Bacillus cereus after 24 hrs by microdilution method; type: functional; method in brief: as §4
Micrococcus flavus [25] = experiment: Antibacterial activity against Micrococcus flavus ATCC 10240 after 24 hrs by microdilution method; type: functional; conditions: ATCC 10240, 24 h; method in brief: as §4
Enterococcus faecalis [26] = experiment: Antibacterial activity against Enterococcus faecalis isolated from human incubated for 24 hrs followed by serial sub-cultivation for 24 hrs by microdilution; type: functional; method in brief: as §3
Staphylococcus aureus [27] = experiment: Antibacterial activity against Staphylococcus aureus ATCC 6538 incubated for 24 hrs followed by serial sub-cultivation for 24 hrs by microdilution method; type: functional; conditions: ATCC 6538, 24 h; method in brief: as §3
Salmonella typhimurium [28] = experiment: Antibacterial activity against Salmonella Typhimurium ATCC 13311 after 24 hrs by microdilution method; type: functional, Salmonella enterica subsp. enterica serovar Typhimurium; conditions: Salmonella enterica, ATCC 13311, 24 h; method in brief: as §4
Escherichia coli [29] = experiment: Antibacterial activity against Escherichia coli ATCC 35210 incubated for 24 hrs followed by serial sub-cultivation for 24 hrs by microdilution; type: functional; conditions: ATCC 35210, 24 h; method in brief: as §3
Staphylococcus aureus [30] = experiment: Antibacterial activity against Staphylococcus aureus ATCC 6538 after 24 hrs by microdilution method; type: functional; conditions: ATCC 6538, 24 h; method in brief: as §4
Micrococcus flavus [31] = experiment: Antibacterial activity against Micrococcus flavus ATCC 10240 incubated for 24 hrs followed by serial sub-cultivation for 24 hrs by microdilution; type: functional; conditions: ATCC 10240, 24 h; method in brief: as §3

What does the source list for `c1ccc(-c2ccc(C(c3ccccc3)n3ccnc3)cc2)cc1` (configuration not stated) [BIFONAZOLE]?
MFC (Trichoderma viride [1]): 800 µM (≈ 248 µg/mL); MFC (Aspergillus fumigatus): 640 µM (≈ 199 µg/mL); MFC (Talaromyces funiculosus [2]): 800 µM (≈ 248 µg/mL); MIC (Trichoderma viride [3]): 640 µM (≈ 199 µg/mL); MFC (Penicillium ochrochloron [4]): 640 µM (≈ 199 µg/mL); MIC (Talaromyces funiculosus [5]): 640 µM (≈ 199 µg/mL); MIC (Penicillium ochrochloron [6]): 480 µM (≈ 149 µg/mL); MIC (Aspergillus ochraceus [7]): 480 µM (≈ 149 µg/mL); MFC (Aspergillus niger [8]): 640 µM (≈ 199 µg/mL); MIC (Candida albicans [9]): 320 µM (≈ 99.3 µg/mL); MIC (Aspergillus flavus [10]): 480 µM (≈ 149 µg/mL); MIC (Aspergillus ochraceus [11]): 480 µM (≈ 149 µg/mL); MFC (Candida albicans [12]): 480 µM (≈ 149 µg/mL); MIC (Aspergillus niger [13]): 480 µM (≈ 149 µg/mL); MFC (Aspergillus ochraceus [14]): 800 µM (≈ 248 µg/mL); MFC (Aspergillus flavus [15]): 640 µM (≈ 199 µg/mL)

How did the MBC (Listeria monocytogenes [16]) turn out when `CC1(C)S[C@@H]2[C@H](NC(=O)[C@H](N)c3ccccc3)C(=O)N2[C@H]1C(=O)O` [AMPICILLIN] was run?
Its MBC is 744 µM (≈ 260 µg/mL).

What about the MIC (Listeria monocytogenes [17]) of the same molecule?
Its MIC is 372 µM (≈ 130 µg/mL).

What about the MIC (Escherichia coli [18]) of the same molecule?
The MIC was 372 µM (≈ 130 µg/mL).

What about the MIC (Pseudomonas aeruginosa [19]) of the same molecule?
Its MIC is 744 µM (≈ 260 µg/mL).

What about the MBC (Bacillus cereus [20]) of the same molecule?
Its MBC is 372 µM (≈ 130 µg/mL).

What about the MBC (Salmonella typhimurium [21]) of the same molecule?
The MBC was 492 µM (≈ 172 µg/mL).

And the MIC (Enterococcus faecalis [22])?
Its MIC is 248 µM (≈ 86.7 µg/mL).

What about the MBC (Pseudomonas aeruginosa [23]) of the same molecule?
The MBC was 1240 µM (≈ 433 µg/mL).

And the MIC (Bacillus cereus [24])?
Its MIC is 248 µM (≈ 86.7 µg/mL).

What about the MIC (Micrococcus flavus [25]) of the same molecule?
The MIC was 248 µM (≈ 86.7 µg/mL).

And the MBC (Enterococcus faecalis [26])?
Its MBC is 372 µM (≈ 130 µg/mL).

What about the MBC (Staphylococcus aureus [27]) of the same molecule?
Its MBC is 372 µM (≈ 130 µg/mL).

What about the MIC (Salmonella typhimurium [28]) of the same molecule?
Its MIC is 248 µM (≈ 86.7 µg/mL).

What about the MBC (Escherichia coli [29]) of the same molecule?
Its MBC is 492 µM (≈ 172 µg/mL).

What about the MIC (Staphylococcus aureus [30]) of the same molecule?
The MIC was 248 µM (≈ 86.7 µg/mL).

What about the MBC (Micrococcus flavus [31]) of the same molecule?
The MBC was 372 µM (≈ 130 µg/mL).
